Assay results: ChEMBL document CHEMBL1145067, “3'-C-branched-chain-substituted nucleosides and nucleotides as potent inhibitors of Mycobacterium tuberculosis thymidine monophosphate kinase” (J Med Chem, 2003)

Experiments:
Thymidylate kinase = target: T1, Thymidylate kinase (Mycobacterium tuberculosis, UniProt P9WKE1); experiment: In Vitro inhibition of Thymidine […] Kinase of Mycobacterium tuberculosis (TMPKm)
T1 sequence (P9WKE1 whole entry): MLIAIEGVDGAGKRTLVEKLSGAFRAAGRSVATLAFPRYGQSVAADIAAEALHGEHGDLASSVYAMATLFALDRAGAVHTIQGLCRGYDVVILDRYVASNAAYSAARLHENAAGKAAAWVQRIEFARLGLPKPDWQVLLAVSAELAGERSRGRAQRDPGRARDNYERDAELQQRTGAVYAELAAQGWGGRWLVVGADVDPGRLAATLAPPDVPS
Summary of the method: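 Recombinant TMPKmt or human TMPKh overexpressed in E. coli. ATP was fixed at 0.5 mM and dTMP at 0.05 mM; analogues were varied over 0.01–4 mM.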

[1] = ratio of Ki (Ki TMPKh / KiTMPKmt) was determined
[2] = ratio of Ki (Km TMPKh / Ki TMPKmt) was determined
[3] = ratio of Km (Km TMPKh / Km TMPKmt) was determined
[4] = target: Thymidylate kinase (Homo sapiens) (UniProt P23919); experiment: In Vitro inhibition of […] (TMPKh); No inhibition at 4000 uM
Chain of Thymidylate kinase (Homo sapiens) (P23919 whole entry, looked up): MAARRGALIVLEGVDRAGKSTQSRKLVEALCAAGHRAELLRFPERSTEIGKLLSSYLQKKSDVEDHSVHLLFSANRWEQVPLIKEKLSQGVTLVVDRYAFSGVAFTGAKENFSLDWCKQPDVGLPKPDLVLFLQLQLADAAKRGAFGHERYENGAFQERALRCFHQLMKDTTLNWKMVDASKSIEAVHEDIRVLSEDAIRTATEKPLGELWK

SMILES: Cc1cn([C@H]2C[C@H](CCO)[C@@H](CO)O2)c(=O)[nH]c1=O
- Ki (Thymidylate kinase): 156 µM

SMILES: Cc1cn([C@@H]2O[C@H](COP(=O)(O)O)[C@@H](CN=[N+]=[N-])[C@H]2O)c(=O)[nH]c1=O
- Ki (Thymidylate kinase): 116 µM

SMILES: Cc1cn([C@@H]2O[C@H](CO)[C@@H](CN)[C@H]2O)c(=O)[nH]c1=O
- SI [1]: 0.3
- Ki (Thymidylate kinase): 393 µM

SMILES: Cc1cn([C@H]2C[C@H](N=[N+]=[N-])[C@@H](COP(=O)(O)O)O2)c(=O)[nH]c1=O
- SI [2]: 1.2

SMILES: Cc1cn([C@H]2C[C@H](CN=[N+]=[N-])[C@@H](COP(=O)(O)O)O2)c(=O)[nH]c1=O
- SI [1]: 2.7
- Ki (Thymidylate kinase): 12 µM

SMILES: Cc1cn([C@H]2C[C@H](CN)[C@@H](COP(=O)(O)O)O2)c(=O)[nH]c1=O
- SI [1]: 0.4
- Ki (Thymidylate kinase): 10.5 µM

SMILES: Cc1cn([C@H]2C[C@H](CO)[C@@H](CO)O2)c(=O)[nH]c1=O
- SI [1]: 10
- Ki (Thymidylate kinase): 41 µM

SMILES: Cc1cn([C@H]2C[C@H](CN)[C@@H](CO)O2)c(=O)[nH]c1=O
- SI [1]: 3.9
- Ki (Thymidylate kinase): 57 µM

SMILES: Cc1cn([C@H]2C[C@H](CF)[C@@H](COP(=O)(O)O)O2)c(=O)[nH]c1=O
- SI [1]: 2.7
- Ki (Thymidylate kinase): 15 µM

SMILES: Cc1cn([C@H]2C[C@H](N=[N+]=[N-])[C@@H](CO)O2)c(=O)[nH]c1=O [ZIDOVUDINE]
- Ki (Thymidylate kinase): 28 µM

SMILES: Cc1cn([C@H]2C[C@H](O)[C@@H](COP(=O)(O)O)O2)c(=O)[nH]c1=O
- SI [3]: 1.1

SMILES: Cc1cn([C@H]2C[C@H](CN=[N+]=[N-])[C@@H](CO)O2)c(=O)[nH]c1=O
- SI [1]: 26
- Ki (Thymidylate kinase): 40 µM

SMILES: Cc1cn([C@@H]2O[C@H](COP(=O)(O)O)[C@@H](CN)[C@H]2O)c(=O)[nH]c1=O
- SI [1]: 0.9
- Ki (Thymidylate kinase): 315 µM

SMILES: Cc1cn([C@H]2C[C@H](CO)[C@@H](COP(=O)(O)O)O2)c(=O)[nH]c1=O
- SI [1]: 1.5
- Ki (Thymidylate kinase): 29 µM

SMILES: Cc1cn([C@@H]2O[C@H](CO)[C@@H](CN=[N+]=[N-])[C@H]2O)c(=O)[nH]c1=O
- Ki (Thymidylate kinase): 770 µM
- NI [4]: No inhibition at 4000 uM

SMILES: Cc1cn([C@H]2C[C@H](CF)[C@@H](CO)O2)c(=O)[nH]c1=O
- SI [1]: 21.6
- Ki (Thymidylate kinase): 45 µM
